ChEMBL document CHEMBL1687926, “14-Aminocamptothecins: their synthesis, preclinical activity, and potential use for cancer treatment” (J Med Chem, 2011)
“And” between values parts separate entries of the source, which are not always exact repeats. Equal entries are not always repeated.

Assays:
[1] = Ratio of IC90 for mouse bone marrow cell to IC90 for human bone marrow cell; type: ADME, cell-based; conditions: bone marrow cells
Outline: (§1)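 CFU-GM colony assay in triplicate at 2 × 10⁴ cells per culture, using thawed normal human bone marrow or fresh mouse femoral marrow. Colonies were scored after 16-18 days. The IC50 or IC90 from each species gave the mouse/human ratio.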

[2] = Cytotoxicity against human bone marrow cell by CFU-GM assay; type: cell-based; conditions: for IC50: Homo sapiens, Bone marrow cell; for IC90: human, bone marrow cells
[3] = Ratio of IC50 for mouse bone marrow cell to IC50 for human bone marrow cell; type: cell-based; conditions: bone marrow cells; outline: as §1
[4] = Cytotoxicity against mouse bone marrow cell by CFU-GM assay; type: cell-based
Outline: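 CFU-GM colony assay on normal human bone marrow (thawed) or mouse femoral marrow (freshly extracted). Human colonies scored after 16-18 days. IC₅₀ taken from triplicate assays.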

NCI-H460 [5] = test: Cytotoxicity against human H460 cells after 72 hrs by alamar blue assay; type: functional, cell-based
Outline: (§2)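 Cells seeded at 4 × 10³ per well and grown 24 h. Compounds dissolved in DMSO and diluted in medium to final concentrations, then incubated 72 h at 37 °C, 5% CO₂. Viable cells read by AlamarBlue; IC₅₀ taken as the concentration giving 50% growth inhibition.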

NCI-H460 [6] = test: Antitumor activity against human H460 cells xenografted in nu/nu mouse assessed as tumor growth delay at 2 mg/kg, po QD for 5 days followed by 2days without treatment for 2 weeks; type: functional
Outline: (§3)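 Nude mice (nu/nu), females, or males for the prostate model, 4-6 weeks old, implanted sc in the flank with tumor cells (H460 at 1 × 10⁶). Groups of 10 were randomized at 100-150 mm³. Dosing was oral gavage in 5% DMSO/5% Tween 80/1% CMC in water, QD 5 days on/2 off per cycle, for 2 cycles (H460, PC-3) or 4 cycles (HT29). Tumor volume (length × width²/2) and body weight were measured twice weekly.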

Malme-3M = test: Cytotoxicity against human MALME-3M cells after 72 hrs by alamar blue assay; type: functional, cell-based; outline: as §2
A-375 = test: Cytotoxicity against human A375 cells after 72 hrs by alamar blue assay; type: functional, cell-based; conditions: A-375, 72 h; outline: as §2
[7] = Cytotoxicity against human MESSA cells after 72 hrs by alamar blue assay; type: functional, cell-based; conditions: MES-SA; outline: as §2
PC-3 [8] = test: Antitumor activity against human PC3 cells xenografted in nu/nu mouse assessed as tumor growth delay at 2 mg/kg, po QD for 5 days followed by 2days without treatment for 2 weeks; type: functional; outline: as §3
Mus musculus [9] = test: Toxicity in nu/nu mouse assessed as body weight loss at 2 mg/kg, po QD for 5 days followed by 2 days without treatment for 2 weeks; type: organism-based; design: dose 2 mg/kg, route oral; conditions: in vivo; outline: as §3
HT-29 [10] = test: Antitumor activity against human HT-29 cells xenografted in nu/nu mouse assessed as tumor growth inhibition at 2 mg/kg, po QD for 5 days; design: scale not given: the % may be the effect or the level left
SK-MEL-2 = test: Cytotoxicity against human SK-MEL-2 cells after 72 hrs by alamar blue assay; type: functional, cell-based; conditions: SK-MEL-2, 72 h; outline: as §2
[11] = Resistance ratio of IC50 for human H69AR cells overexpressing MRP1 after 72 hrs s to IC50 for human H69 cells after 72 hrs
[12] = Resistance ratio of IC50 for human MES-SA/Dx5 cells overexpressing MDR1 after 72 hrs to IC50 for human MESSA cells after 72 hrs; type: functional
Outline: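 Cytotoxicity compared in MDR1-overexpressing lines and their parental wild-type lines. 72 h exposure at 37 °C, viability by AlamarBlue, IC₅₀ at 50% growth inhibition. Resistance ratio = IC₅₀ in overexpressing line / IC₅₀ in parental line.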

NCI-H460 [13] = test: Ratio IC50 for human H460 cells after 72 hrs in presence of 40 mg/ml HSA to IC50 for human H460 cells after 72 hrs; type: functional
Outline: (§4)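 H460 cells seeded at 4 × 10³ per well and grown 24 h. Compounds then cocultured with cells for 72 h at 37 °C, with or without 40 mg/mL human serum albumin. Viability read by AlamarBlue; IC₅₀ = 50% growth inhibition. Ratio compares the IC₅₀ with HSA to the IC₅₀ without.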

LNCaP = test: Cytotoxicity against human LNCAP cells after 72 hrs by alamar blue assay; type: functional, cell-based; outline: as §2
NCI-H460 [14] = test: Antitumor activity against human H460 cells xenografted in nu/nu mouse assessed as tumor growth inhibition at 2 mg/kg, po QD for 5 days followed by 2days without treatment for 2 weeks; type: functional; design: scale not given: the % may be the effect or the level left; outline: as §3
NCI-H460 [15] = test: Cytotoxicity against human H460 cells after 72 hrs by alamar blue assay in presence of 40 mg/ml HSA; type: functional, cell-based; conditions: NCI-H460, 72 h; outline: as §4
IGROV-1 = test: Cytotoxicity against human IGROV1 cells after 72 hrs by alamar blue assay; type: functional, cell-based; conditions: IGROV-1, 72 h; outline: as §2
PC-3 [16] = test: Cytotoxicity against human PC3 cells after 72 hrs by alamar blue assay; type: functional, cell-based; conditions: PC-3, 72 h; outline: as §2
HT-29 [17] = test: Cytotoxicity against human HT-29 cells after 72 hrs by alamar blue assay; type: functional, cell-based; conditions: HT-29, 72 h; outline: as §2
H69AR = test: Cytotoxicity against human H69AR cells overexpressing MRP1 after 72 hrs by alamar blue assay
PC-3 [18] = test: Antitumor activity against human PC3 cells xenografted in nu/nu mouse assessed as tumor growth inhibition at 2 mg/kg, po QD for 5 days followed by 2days without treatment for 2 weeks; type: functional; design: scale not given: the % may be the effect or the level left; outline: as §3
NCI-H69 = test: Cytotoxicity against human H69 cells after 72 hrs by alamar blue assay; type: functional, cell-based; conditions: NCI-H69, 72 h; outline: as §2
Mus musculus [19] = test: Toxicity in nu/nu mouse assessed as body weight loss at 2 mg/kg, po QD for 5 days followed by 4 days without treatment for 2 weeks; type: organism-based; design: dose 2 mg/kg, route oral; conditions: in vivo
DU-145 = test: Cytotoxicity against human DU145 cells after 72 hrs by alamar blue assay; type: functional, cell-based; conditions: DU-145, 72 h; outline: as §2
[20] = Cytotoxicity against human MES-SA/Dx5 cells overexpressing MDR1 after 72 hrs by alamar blue assay; type: functional, cell-based; conditions: MES-SA/Dx5, 72 h; outline: as §2
HT-29 [21] = test: Antitumor activity against human HT-29 cells xenografted in nu/nu mouse assessed as tumor growth delay at 2 mg/kg, po QD for 5 days
[22] = Cmax in CD-1 mouse brain at 50 mg/kg, ip by LC/MS/MS analysis; type: ADME, organism-based; design: dose 50 mg/kg, route intraperitoneal
Outline: (§5)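 CD-1 mice (~25 g) given 50 mg/kg ip in 5% DMSO/5% Tween 80 in water; three mice per time point, sampled up to 480 min. Blood taken by cardiac puncture into EDTA, then whole brain excised and homogenized in water. Proteins precipitated with ice-cold acetonitrile containing propranolol internal standard; supernatant analysed by HPLC/MS/MS.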

[23] = Tmax in CD-1 mouse brain at 50 mg/kg, ip by LC/MS/MS analysis; type: ADME, organism-based; design: dose 50 mg/kg, route intraperitoneal; outline: as §5
[24] = Half life in CD-1 mouse brain at 50 mg/kg, ip by LC/MS/MS analysis; type: ADME, organism-based; design: dose 50 mg/kg, route intraperitoneal; outline: as §5
NCI-H460 [25] = test: Antitumor activity against human H460 cells xenografted in nu/nu mouse assessed as tumor growth delay at 30 mg/kg, po QD for 5 days followed by 2days without treatment for 2 weeks; type: functional
Outline: (§6)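 Female nude (nu/nu) mice (males for prostate model) implanted sc in the flank with tumor cells (1 × 10⁶ for H460). Dosing began at 100-150 mm³, 10 mice/group. Oral gavage in 5% DMSO/5% Tween 80/1% CMC in water, 5 days on/2 off per cycle, 2 or 4 cycles. Volume = length×width²/2, measured twice weekly. TGI = (1 − ΔT/ΔC)×100; TGD = extra days to reach 500 mm³ versus control.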

[26] = Cmax in CD-1 mouse plasma at 50 mg/kg, ip by LC/MS/MS analysis; type: ADME, organism-based; design: dose 50 mg/kg, route intraperitoneal; outline: as §5
Mus musculus [27] = test: Toxicity in nu/nu mouse assessed as body weight loss at 30 mg/kg, po QD for 5 days followed by 2 days without treatment for 2 weeks; type: organism-based; design: dose 30 mg/kg, route oral; conditions: in vivo
Outline: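 Female nude (nu/nu) mice (males for prostate model) bearing sc xenografts, dosing started at 100-150 mm³, 10/group. Oral gavage in 5% DMSO/5% Tween 80/1% CMC in water, QD 5 days on/2 off per cycle, 2 or 4 cycles. Body weight recorded twice weekly; maximum loss reported.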

[28] = Ratio of drug level in brain to plasma in CD-1 mouse at 50 mg/kg, ip; type: ADME, organism-based; design: dose 50 mg/kg, route intraperitoneal; outline: as §5
NCI-H460 [29] = test: Antitumor activity against human H460 cells xenografted in nu/nu mouse assessed as tumor growth inhibition at 30 mg/kg, po QD for 5 days followed by 2days without treatment for 2 weeks; type: functional; design: scale not given: the % may be the effect or the level left; outline: as §6
[30] = AUC in CD-1 mouse plasma at 50 mg/kg, ip by LC/MS/MS analysis; type: ADME, organism-based; design: dose 50 mg/kg, route intraperitoneal; outline: as §5
[31] = AUC in CD-1 mouse brain at 50 mg/kg, ip by LC/MS/MS analysis; type: ADME, organism-based; design: dose 50 mg/kg, route intraperitoneal; outline: as §5
[32] = Half life in CD-1 mouse plasma at 50 mg/kg, ip by LC/MS/MS analysis; type: ADME, organism-based; design: dose 50 mg/kg, route intraperitoneal; outline: as §5
[33] = Tmax in CD-1 mouse plasma at 50 mg/kg, ip by LC/MS/MS analysis; type: ADME, organism-based; design: dose 50 mg/kg, route intraperitoneal; outline: as §5

Row | SMILES | selectivity ratio [1] | IC50 [2] [µM] | IC90 [2] [µM] | selectivity ratio [3] | IC50 [4] [µM] | IC50 (NCI-H460 [5]; Homo sapiens, NCI-H460, 72 h) [µM] | IC50 (Malme-3M) [µM] | IC50 (A-375) [µM] | IC50 [7] [µM] | IC50 (SK-MEL-2) [µM] | Ratio [11] | Ratio [12] | Ratio (NCI-H460 [13]) | IC50 (LNCaP) [µM] | IC50 (NCI-H460 [15]) [µM] | IC50 (PC-3 [16]) [µM] | IC50 (HT-29 [17]) [µM] | IC50 (H69AR) [µM] | IC50 (NCI-H69) [µM] | IC50 [20] [µM] | other results
1 | CC[C@@]1(O)C(=O)OCc2c1cc1n(c2=O)Cc2cc3c(N)cccc3nc2-1 [9-AMINOCAMPTOTHECIN] | 88 | 0.001 | 0.008 | 75 | 0.09 | – | – | – | – | – | – | – | – | – | – | – | – | – | – | – | –
2 | CCc1c2c(nc3ccccc13)-c1c3c(c(CO)c(=O)n1C2)[C@@](O)(CC)C(=O)N3 | – | – | – | – | – | > 10 | – | – | – | – | – | – | – | – | – | – | – | – | – | – | –
3 | CC[C@@]1(O)C(=O)OCc2c1cc1n(c2=O)Cc2cc3c(CN(C)C)c(O)ccc3nc2-1 [TOPOTECAN] | 14 | 0.008 | 0.05 | 16 | 0.13 | 0.045 | 1 | 0.013 | 0.004 | 0.14 | >47 | 8 | 2 | 0.009 | 0.11 | 0.045 | > 1 | > 0.3 | 0.006 | 0.033 | Time (NCI-H460 [6]): 5 days; Time (PC-3 [8]): 21 days; Activity (Mus musculus [9]): 9%; Activity (HT-29 [10]): 70%; Activity (NCI-H460 [14]): 46%; IC50 (IGROV-1): 0.16 µM; Activity (PC-3 [18]): 79%; Activity (Mus musculus [19]): 0% and 1%; IC50 (DU-145): 1 µM; Time (HT-29 [21]): 16 days
4 | CC[C@@]1(O)C(=O)OCc2c1cc1n(c2=O)Cc2cc3ccccc3nc2-1 [CAMPTOTHECIN] | – | – | – | – | – | 0.013 | – | – | 0.057 | – | >250 | 1 | >77 | – | > 1 | 0.012 | 0.26 | > 0.3 | 0.001 | 0.052 | –
5 | CC[C@@]1(O)C(=O)OCc2c1c(N)c1n(c2=O)Cc2cc3ccccc3nc2-1 | 4 | 0.71 | 4.8 | 6 | 0.01 | 0.018 | 0.78 | 0.022 | 0.058 | 0.17 | 1 | 1 | 5 | 0.11 | 0.12 | 0.043 | 0.23 | 0.091 | 0.091 | 0.06 | Cmax [22]: 600 ng/mL; IC50 (NCI-H460 [5]; nci-h460): 0.023 µM; Tmax [23]: 0.5 h; half-life [24]: 3.5 h; Time (NCI-H460 [25]): 15 days; Cmax [26]: 600 ng/mL; IC50 (IGROV-1): 0.12 µM; Activity (Mus musculus [27]): 4%; Kp [28]: 101; Activity (NCI-H460 [29]): 79%; IC50 (DU-145): 0.78 µM; AUC [30]: 1500 ng·h/mL; AUC [31]: 1670 ng·h/mL; half-life [32]: 4.17 h; Tmax [33]: 0.5 h
